{"data": "Measured values collected from several papers", "target": "Wee1-like protein kinase (WEE1, Homo sapiens, UniProt P30291)", "note": "Lines come from different studies, so protocols differ."}
{"Structure (SMILES)": "C[C@H](NC(=O)c1cnc2n1[C@](C)(Cc1ccc(C#N)cc1)C(=O)N2c1cc(Cl)c(F)c(Cl)c1)C(=O)NC1(c2ccccn2)CC1", "assay": "cell-free assay, competition with immobilised ligand", "conditions": "1 µM", "measurement": "remaining binding", "result": "100%"}
{"Structure (SMILES)": "Cc1ccc(C(=O)NCc2ccsc2)cc1C#Cc1cn(C(C)C)c2ncnc(N)c12", "assay": "enzyme activity, inhibitor", "conditions": "1 µM", "measurement": "activity vs control", "result": "103%"}
{"Structure (SMILES)": "N#Cc1ccc(Nc2ccc3[nH]c(=O)[nH]c3c2)c(Cl)c1", "assay": "cell-free assay, competition with immobilised ligand", "conditions": "1 µM", "measurement": "remaining binding", "result": "87%"}
{"Structure (SMILES)": "Cc1ccc(C(=O)Nc2ccc(CN3CCN(C)CC3)c(C(F)(F)F)c2)cc1C#Cc1cnc2cccnn12", "assay": "enzyme activity, inhibitor", "conditions": "23.5 nM", "measurement": "remaining activity", "result": "100%"}
{"Structure (SMILES)": "Cc1ccc(NC(=O)c2ccc(C)c(C(F)(F)F)c2)cc1C#Cc1nn(C2CCC(O)CC2)c2ncnc(N)c12 (stereo not shown)", "assay": "cell-free assay", "conditions": "10 µM", "measurement": "remaining signal", "result": "95%"}
{"Structure (SMILES)": "CC(=O)N1CCC(c2ccc(C(=O)NC3=NCCN3)cc2C(F)(F)F)CC1", "assay": "cell-free assay, competition with immobilised ligand", "conditions": "1 µM", "measurement": "remaining binding", "result": "100%"}
{"Structure (SMILES)": "CN(c1nccc(-c2cnn3ncccc23)n1)C1CC1", "assay": "binding", "conditions": "1 µM", "measurement": "remaining binding", "result": "100%"}
{"Structure (SMILES)": "O=C(Nc1cnn(-c2csc(C(=O)NC3COC3)c2)c1)Nc1ccccc1Cl", "assay": "enzyme activity, inhibitor", "conditions": "5 µM", "measurement": "remaining activity", "result": "124%"}
{"Structure (SMILES)": "COc1cc2ncnc(Nc3ccc(F)c(Cl)c3)c2cc1OCCCN1CCOCC1", "assay": "cell-free assay", "conditions": "0.5 µM", "measurement": "remaining signal", "result": "93.8%"}
{"Structure (SMILES)": "CC(C)(O)[C@H]1CC[C@H](Nc2ccc3ncc(-c4cccc(C(F)(F)F)c4)n3n2)CC1", "assay": "enzyme activity, inhibitor", "conditions": "1 µM", "measurement": "remaining activity", "result": "87.3%"}
{"Structure (SMILES)": "COc1cc2c(Nc3ccc(Br)cc3F)ncnc2cc1OCC1CCN(C)CC1", "assay": "cell-free assay", "conditions": "0.5 µM", "measurement": "remaining signal", "result": "95.1%"}
{"Structure (SMILES)": "CCOCCn1cc(C(=O)Nc2ccc(-n3nc(-c4cccnc4)cc3C(F)(F)F)cn2)ccc1=O", "assay": "cell-free assay, competition with immobilised ligand", "conditions": "1 µM", "measurement": "remaining binding", "result": "100%"}
{"Structure (SMILES)": "Cc1ccc(NC(=O)c2ccc(CN3CCN(C)CC3)cc2)cc1Nc1nc(-c2cccnc2)cs1", "assay": "cell-free assay", "conditions": "0.5 µM", "measurement": "remaining signal", "result": "97%"}
{"Structure (SMILES)": "CC(C)(C)c1nc2c(s1)c1nc(N)ncc1c1ccc(NS(=O)(=O)c3c(F)cccc3F)c(F)c12", "assay": "enzyme activity, inhibitor, radiometric", "conditions": "1 µM", "measurement": "remaining activity", "result": "87%"}
{"Structure (SMILES)": "N#CCCc1ccc2c(c1)-c1[nH]c3ccc([N+](=O)[O-])cc3c1CC(=O)N2", "assay": "cell-free assay", "conditions": "0.5 µM", "measurement": "remaining signal", "result": "100%"}
{"Structure (SMILES)": "O=c1nc(-c2ccccn2)sc2ccccc12", "assay": "binding, competition with immobilised ligand", "conditions": "1 µM", "measurement": "remaining binding", "result": "100%"}
